The text below walks through data of ChEMBL document CHEMBL2086321, “Modulation of thermo-transient receptor potential (thermo-TRP) channels by thymol-based compounds” (Bioorg Med Chem Lett, 2012).

Holding throughout (type): cell-based
Assay [1] has as its target Transient receptor potential cation channel subfamily M member 8 (Rattus norvegicus) (UniProt Q8R455). Description: Activation of rat TRPM8 expressed in HEK293 cells assessed as stimulation of intracellular Ca2+ levels relative to 4 uM ionomycin. In a few lines: (§1)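 Efficacy on HEK293 cells stably expressing rat TRPM8 or rat TRPV3 is the intracellular Ca2+ elevation expressed as percent of the ionomycin response.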

Another assay relates to HEK293. As to the kind of experiment: Activation of rat TRPV3 expressed in HEK293 cells assessed as stimulation of intracellular Ca2+ levels relative to 4 uM ionomycin. In a few lines: as §1
In assay [2] the target is T1, Transient receptor potential cation channel subfamily M member 8 (Rattus norvegicus, UniProt Q8R455). As to the kind of experiment: Inhibition of rat TRPM8 expressed in HEK293 cells assessed as reduction in 20 uM menthol-stimulated increase in intracellular Ca2+ levels. The essentials: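 IC50 on rat TRPM8 stably expressed in HEK293 cells, measured as inhibition of the intracellular Ca2+ response to icilin or menthol. Means ± SEM, N = 3.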

The target in assay [3] is T1, Transient receptor potential cation channel subfamily M member 8. As to the kind of experiment: Inhibition of rat TRPM8 expressed in HEK293 cells assessed as reduction in […] icilin-stimulated increase in intracellular Ca2+ levels.
Assay [4] in a line: Inhibition of rat TRPV3 expressed in HEK293 cells assessed as reduction in 100 uM thymol-stimulated increase in intracellular Ca2+ levels.
The target of assay [5] is T1, Transient receptor potential cation channel subfamily M member 8. As to the kind of experiment: Activation of rat TRPM8 expressed in HEK293 cells assessed as stimulation of intracellular Ca2+ levels. In a few lines: (§2)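 HEK293 cells stably transfected with rat TRPA1, rat TRPM8 or rat TRPV3 cDNA. Compounds were applied and the rise in intracellular Ca2+ was recorded.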

Assay [6] can be described thus: Activation of rat TRPV3 expressed in HEK293 cells assessed as stimulation of intracellular Ca2+ levels. The essentials: as §2
The target in assay [7] is T2, Transient receptor potential cation channel subfamily A member 1 (Rattus norvegicus, UniProt Q6RI86). As to the kind of experiment: Inhibition of rat TRPA1 expressed in HEK293 cells assessed as reduction in 100 uM allyl isothiocyanate-stimulated increase in intracellular Ca2+ levels. In a few lines: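 Rat TRPA1-HEK293 stable cells were preincubated 5 min with compound, then incubation continued with allyl isothiocyanate.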

Assay [8] concerns the target Transient receptor potential cation channel subfamily A member 1 (Rattus norvegicus) (UniProt Q6RI86). As to the kind of experiment: Activation of rat TRPA1 expressed in HEK293 cells assessed as stimulation of intracellular Ca2+ levels relative to 100 uM allyl isothiocyanate. The essentials: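 Efficacy on stably transfected rat TRPA1-HEK293 cells is the intracellular Ca2+ rise expressed as percent of the allyl isothiocyanate response. Means ± SEM, N = 3.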

The target in assay [9] is T2, Transient receptor potential cation channel subfamily A member 1. As to the kind of experiment: Activation of rat TRPA1 expressed in HEK293 cells assessed as stimulation of intracellular Ca2+ levels. The essentials: as §2

Structures are written as SMILES. A value given as a limit tells only on which side of the number the result lay.

Sequence of Transient receptor potential cation channel subfamily A member 1 (Rattus norvegicus) (Q6RI86 whole entry): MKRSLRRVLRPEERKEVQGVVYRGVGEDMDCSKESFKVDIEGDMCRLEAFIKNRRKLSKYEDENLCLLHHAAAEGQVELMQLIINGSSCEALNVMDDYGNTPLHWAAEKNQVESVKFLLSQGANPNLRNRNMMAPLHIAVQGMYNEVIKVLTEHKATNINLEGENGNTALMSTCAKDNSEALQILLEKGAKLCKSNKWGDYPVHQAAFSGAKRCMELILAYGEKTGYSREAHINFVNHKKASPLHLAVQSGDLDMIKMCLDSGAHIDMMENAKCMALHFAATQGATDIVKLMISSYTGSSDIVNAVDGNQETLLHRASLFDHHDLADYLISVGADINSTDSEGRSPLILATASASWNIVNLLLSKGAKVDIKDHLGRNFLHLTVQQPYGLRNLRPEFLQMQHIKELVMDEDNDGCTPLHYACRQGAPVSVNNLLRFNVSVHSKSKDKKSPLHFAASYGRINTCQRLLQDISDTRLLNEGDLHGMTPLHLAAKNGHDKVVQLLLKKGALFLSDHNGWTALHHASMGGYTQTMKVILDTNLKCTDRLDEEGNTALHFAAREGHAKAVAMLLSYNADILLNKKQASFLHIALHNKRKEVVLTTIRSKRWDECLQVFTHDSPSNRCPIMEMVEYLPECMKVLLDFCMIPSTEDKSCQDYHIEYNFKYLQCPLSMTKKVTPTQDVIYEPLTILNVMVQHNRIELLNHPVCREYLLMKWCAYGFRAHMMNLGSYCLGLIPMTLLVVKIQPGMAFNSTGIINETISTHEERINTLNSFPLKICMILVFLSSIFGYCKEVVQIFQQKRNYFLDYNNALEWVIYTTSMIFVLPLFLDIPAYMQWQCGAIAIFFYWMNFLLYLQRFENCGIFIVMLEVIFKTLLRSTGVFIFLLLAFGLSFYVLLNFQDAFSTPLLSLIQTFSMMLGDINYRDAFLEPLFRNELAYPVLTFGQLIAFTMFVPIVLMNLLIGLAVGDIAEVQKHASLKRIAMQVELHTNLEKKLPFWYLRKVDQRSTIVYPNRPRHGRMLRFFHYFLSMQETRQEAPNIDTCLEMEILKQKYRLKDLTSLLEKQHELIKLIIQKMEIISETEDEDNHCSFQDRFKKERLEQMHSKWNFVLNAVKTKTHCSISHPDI
T2 sequence (Q6RI86 whole entry): as above
Sequence of Transient receptor potential cation channel subfamily M member 8 (Rattus norvegicus) (Q8R455 whole entry, looked up): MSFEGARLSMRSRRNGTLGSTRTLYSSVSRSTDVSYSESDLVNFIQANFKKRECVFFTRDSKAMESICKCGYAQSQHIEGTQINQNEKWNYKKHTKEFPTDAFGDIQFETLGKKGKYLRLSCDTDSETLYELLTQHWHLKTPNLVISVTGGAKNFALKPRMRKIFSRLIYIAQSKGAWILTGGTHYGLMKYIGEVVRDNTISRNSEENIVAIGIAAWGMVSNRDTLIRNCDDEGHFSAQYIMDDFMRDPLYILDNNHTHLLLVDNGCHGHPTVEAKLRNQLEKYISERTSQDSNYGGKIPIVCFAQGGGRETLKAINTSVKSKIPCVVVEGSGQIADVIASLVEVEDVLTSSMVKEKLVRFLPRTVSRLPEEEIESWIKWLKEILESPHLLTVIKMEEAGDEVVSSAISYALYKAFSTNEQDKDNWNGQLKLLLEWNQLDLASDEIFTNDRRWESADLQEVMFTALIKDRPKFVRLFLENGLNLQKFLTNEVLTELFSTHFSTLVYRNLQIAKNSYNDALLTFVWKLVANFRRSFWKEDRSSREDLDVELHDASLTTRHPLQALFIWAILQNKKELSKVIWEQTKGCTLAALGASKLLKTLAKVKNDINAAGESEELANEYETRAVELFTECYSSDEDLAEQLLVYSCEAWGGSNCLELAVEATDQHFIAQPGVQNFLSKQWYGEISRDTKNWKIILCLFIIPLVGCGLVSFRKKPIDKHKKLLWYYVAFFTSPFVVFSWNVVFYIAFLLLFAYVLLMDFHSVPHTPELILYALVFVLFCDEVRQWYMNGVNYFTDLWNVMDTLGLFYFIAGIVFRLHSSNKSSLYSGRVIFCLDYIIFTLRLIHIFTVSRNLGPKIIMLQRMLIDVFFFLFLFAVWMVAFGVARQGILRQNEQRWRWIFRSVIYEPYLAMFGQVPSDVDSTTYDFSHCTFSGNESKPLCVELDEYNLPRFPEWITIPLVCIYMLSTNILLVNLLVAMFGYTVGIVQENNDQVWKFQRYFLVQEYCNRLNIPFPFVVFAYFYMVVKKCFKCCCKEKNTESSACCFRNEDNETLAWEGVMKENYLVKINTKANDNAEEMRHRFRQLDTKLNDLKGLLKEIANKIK
T1 sequence (Q8R455 whole entry): as the sequence (Q8R455 whole entry, looked up) above

As to `Cc1ccc(C(C)C)c(C(=O)Nc2ccc(Cl)cc2)c1`, the Efficacy in assay [1] was 43.2%; in the assay with HEK293, 43.4%; in [8], less than 10%. In addition, the IC50 came out at 5 µM in assay [2], 4.8 µM in assay [3], 4.9 µM in assay [4] and 26.1 µM in assay [7]. The EC50 in assay [5] was 0.85 µM; in assay [6] it was 11.8 µM.
As for `COc1ccc(OC(=O)c2cc(C)ccc2C(C)C)cc1`, the figures for the Efficacy (in assay [1]; in the assay with HEK293; in assay [8]) were less than 10%, 27.1% and 194%, respectively. For the same molecule, the IC50 in assay [2] was 77.4 µM; in assay [3] it was greater than 100 µM; in [4] it was 5 µM; in assay [7], 3.6 µM. The EC50 is 3.6 µM in [9] and 4 µM in assay [6].
`COc1ccc(NC(=O)Nc2cc(C)ccc2C(C)C)cc1`: the Efficacy in assay [1] was less than 10%; in the assay on HEK293, less than 10%; in [8], 114%. In addition, the IC50 in [2] is 77.5 µM; in assay [3], 38.5 µM; in assay [4], 85.4 µM; in [7] it was 34.4 µM. Further, in assay [9], the 50% effective concentration (EC50) amounted to 14.1 µM.
With `Cc1ccc(C(C)C)c(NC(=O)Oc2ccc(C(F)(F)F)cc2)c1`, the values for the Efficacy (in assay [1]; in the assay with HEK293; in assay [8]) were less than 10%, less than 10% and 178%, respectively. For the same molecule, the IC50 is 73.7 µM in [2], 23.1 µM in assay [3], 50.3 µM in assay [4] and 4.1 µM in [7]. In addition, the EC50 in assay [9] amounted to 41 µM.
As for `Cc1ccc(C(C)C)c(C(=O)NCCc2ccccc2)c1`, the Efficacy in assay [1] was 64.1%; in the assay on HEK293 it was less than 10%; in assay [8] it was less than 10%. Moreover, the IC50 was 0.32 µM in [2], 0.6 µM in assay [3], 75.4 µM in [4] and greater than 100 µM in assay [7]. Besides, the EC50 in [5] was 0.27 µM.
Take `COc1ccc(C(=O)Nc2cc(C)ccc2C(C)C)cc1`: the Efficacy in assay [1] is 58.1%; with HEK293 it was less than 10%; in assay [8], 149%. Moreover, the IC50 in assay [2] was 15.2 µM; in [3], 14.7 µM; in [4] it was greater than 100 µM; in assay [7] it was greater than 100 µM. In addition, the EC50 in assay [9] was 45.9 µM; in assay [5] it was 4.8 µM.
Turning to `Cc1ccc(C(C)C)c(NC(=O)Nc2ccc(C(C)(C)C)cc2)c1`, the Efficacy in assay [1] is less than 10%; with HEK293, 31.6%; in [8], 235%. For the same molecule, the IC50 in assay [2] was 26.7 µM; in [3] it was greater than 100 µM; in assay [4] it was 3.3 µM; in [7] it was 25 µM. The values for the EC50 in [9] and in assay [6] were 4.3 µM and 7.6 µM, respectively.
For `Cc1ccc(C(C)C)c(O)c1` [THYMOL], the Efficacy in assay [1] came out at 31.1%; in the assay on HEK293 it was 34.7%; in [8], 119%. In addition, the IC50 in assay [2] was 169 µM; in assay [3], 315 µM; in assay [7], 125 µM. For the same molecule, the EC50 came to 287 µM in [9], 52.2 µM in assay [5] and 84.1 µM in assay [6].
As for `Cc1ccc(C(C)C)c(C(=O)Oc2ccc(-c3ccccc3)cc2)c1`, the Efficacy in assay [1] is less than 10%; with HEK293 it was 64.3%; in assay [8], 195%. In addition, the IC50 in assay [2] was greater than 100 µM; in assay [3], greater than 100 µM; in assay [4], 2.9 µM; in assay [7] it was 12.7 µM. The EC50 in assay [9] was found to be 7.4 µM; in assay [6], 14.5 µM.
Take `Cc1ccc(C(C)C)c(OC(=O)Cc2ccc(-c3ccccc3)cc2)c1`: the Efficacy in assay [1] is less than 10%; in the assay with HEK293, 52.7%; in assay [8], 226%. Besides, the IC50 in assay [2] was greater than 100 µM; in [3] it was greater than 100 µM; in assay [4] it was 1.5 µM; in [7], 20.9 µM. Besides, the EC50 in assay [9] was found to be 1.8 µM; in assay [6], 3.8 µM.
For `Cc1ccc(C(C)C)c(C(=O)NCCc2c[nH]c3ccc(OCc4ccccc4)cc23)c1`, the values for the Efficacy (in assay [1]; in the assay with HEK293; in [8]) were less than 10%, less than 10% and 241%, respectively. Moreover, the IC50 was found to be 61.4 µM in [2], 69.4 µM in assay [3], 41.9 µM in assay [4] and 70.2 µM in assay [7]. Further, the EC50 in [9] came out at 25.9 µM.
As to `Cc1ccc(C(C)C)c(C(=O)Nc2ccc(C(F)(F)F)cc2)c1`, the Efficacy in assay [1] came to 13.9%; in the assay on HEK293, 22.1%; in [8] it was 65.4%. The IC50 in assay [2] was found to be 4.4 µM; in assay [3], 3.2 µM; in [4] it was 75.1 µM; in [7], 3.6 µM. For the same molecule, the EC50 in assay [9] was found to be 3.9 µM; in [5], 45.8 µM; in assay [6], 59.7 µM.
As to `Cc1ccc(C(C)C)c(C(=O)Nc2ccc(C(C)(C)C)cc2)c1`, the results for the Efficacy (in assay [1]; in the assay on HEK293; in [8]) were 40%, 36.5% and 97.9%, respectively. Further, the IC50 was 1.2 µM in assay [2], 1.9 µM in assay [3], 1.1 µM in assay [4] and 0.84 µM in assay [7]. Besides, the EC50 in assay [9] stood at 0.6 µM; in assay [5] it was 0.6 µM; in assay [6] it was 1.2 µM.
For `Cc1ccc(C(C)C)c(NC(=O)Nc2ccc(-c3ccccc3)cc2)c1`, the Efficacy in assay [1] is less than 10%; in the assay with HEK293, 16.9%; in assay [8], 224%. The IC50 worked out at 25.4 µM in assay [2], 37.4 µM in [3], 12.8 µM in assay [4] and 27.9 µM in assay [7]. In addition, the EC50 was 32.2 µM in assay [9] and 5.9 µM in [6].
With `Cc1ccc(C(C)C)c(NC(=O)Oc2ccc(C(C)(C)C)cc2)c1`, the results for the Efficacy (in assay [1]; in the assay on HEK293; in assay [8]) were less than 10%, 62.5% and 132%, respectively. Moreover, the IC50 in assay [2] was found to be 0.85 µM; in assay [3] it was 0.7 µM; in assay [4], 1.9 µM; in assay [7], 0.78 µM. Moreover, the EC50 came to 1.3 µM in assay [9] and 1.4 µM in assay [6].
Consider `COc1ccc(C(=O)Oc2cc(C)ccc2C(C)C)cc1`, for which the Efficacy is less than 10% in assay [1], 23.1% in the assay with HEK293 and 149% in assay [8]. Moreover, the IC50 in assay [2] is 5 µM; in assay [3], 6.5 µM; in assay [4] it was 9.7 µM; in assay [7], 2.7 µM. Moreover, the figures for the concentration for a half-maximal effect (EC50) in [9] and in [6] were 1 µM and 4.9 µM, respectively.
Turning to `Cc1ccc(C(C)C)c(NC(=O)Cc2cccc(I)c2)c1`, the Efficacy was less than 10% in [1], 15% with HEK293 and 154% in assay [8]. Moreover, the half-inhibitory concentration (IC50) in assay [2] stood at 14.1 µM; in assay [3], 11.6 µM; in assay [4], 20.4 µM; in [7], 43.2 µM. Further, the EC50 stood at 20.5 µM in assay [9] and 15.9 µM in [6].
Turning to `COc1ccc(NC(=O)Oc2cc(C)ccc2C(C)C)cc1`, the Efficacy was 30.3% in [1], less than 10% with HEK293 and 264% in assay [8]. Further, the IC50 in [2] is 5.2 µM; in [3] it was 2.5 µM; in [4], 64.3 µM; in [7], 4.5 µM. For the same molecule, the EC50 came to 7.4 µM in assay [9] and 5.1 µM in assay [5].
On to `Cc1ccc(C(C)C)c(OC(=O)c2ccc(-c3ccccc3)cc2)c1`, for which the Efficacy in assay [1] is less than 10%; in the assay on HEK293, 33.8%; in [8], 204%. The IC50 stood at 18.6 µM in [2], 21.2 µM in assay [3], 6.5 µM in assay [4] and 5.5 µM in assay [7]. For the same molecule, the EC50 in assay [9] came out at 3.3 µM; in assay [6] it was 7.7 µM.
Regarding `Cc1ccc(C(C)C)c(NC(=O)Cc2ccc(-c3ccccc3)cc2)c1`, the Efficacy was less than 10% in assay [1], 39.3% in the assay with HEK293 and 212% in [8]. The 50% inhibitory concentration (IC50) in assay [2] came out at 78.3 µM; in assay [3], 31.2 µM; in assay [4], 29.7 µM; in assay [7] it was 3.9 µM. For the same molecule, the EC50 was 6.5 µM in assay [9] and 6.3 µM in assay [6].
For `Cc1ccc(C(C)C)c(N)c1`, the Efficacy was 33.8% in assay [1], less than 10% in the assay with HEK293 and 57.4% in assay [8]. In addition, the 50% inhibitory concentration (IC50) in [2] was 113 µM; in assay [3], 238 µM; in assay [4], greater than 100 µM; in assay [7], 212 µM. Further, the concentration giving a half-maximal response (EC50) turned out to be 64.2 µM in assay [9] and 43.4 µM in [5].

A word on the IC50: it is the point on the concentration scale where inhibition reaches its midpoint. As a reminder, the EC50 is the concentration giving half of the maximal effect.
